Published values from different studies.
Each line is one published result; the experiments were not run side by side.
Target: Protein-tyrosine kinase 6 (PTK6, Homo sapiens, UniProt Q13882)

CCN(CC)CCNC(=O)c1c(C)[nH]c(/C=C2\C(=O)Nc3ccc(F)cc32)c1C
inhibition (enzyme activity; inhibitor; 10 µM): 74%

Cc1nc(Cc2cccc(C(F)(F)F)c2)sc1-c1ccc(C(N)=O)nc1
remaining binding (cell-free assay; competition with immobilised ligand; 1 µM): 100%

Cc1ccc(C(=O)Nc2ccc(CN3CCN(C)CC3)c(C(F)(F)F)c2)cc1C#Cc1cnc2cccnn12
remaining activity (enzyme activity; inhibitor; 23.5 nM): 95%

C=CC(=O)Nc1cc(Nc2nccc(Nc3cc(Cl)c(F)cc3C(C)(C)O)n2)c(OC)cc1N1CC[C@@H](N(C)C)C1
inhibition (enzyme activity; inhibitor; 1 µM): 63%

CC(C)(C)c1nc(-c2cccc(NS(=O)(=O)c3c(F)cccc3F)c2F)c(-c2ccnc(N)n2)s1
remaining activity (enzyme activity; inhibitor; radiometric; 1 µM): 26%

COc1cc(Nc2cnc(C#N)c(O[C@H](C)CN(C)C)n2)ncc1-c1cnn(C)c1
remaining activity (enzyme activity; inhibitor; radiometric; 1 µM): 98%

COc1cc2ncnc(Nc3ccc(Oc4ccccc4)c(C)c3C)c2cc1OC
inhibition (enzyme activity; inhibitor; 1 µM): 93%

CS(=O)(=O)c1cc(C2(NC(=O)c3cncc4c3cnn4-c3ccc(F)cc3)CC2)ccn1
remaining binding (cell-free assay; competition with immobilised ligand; 1 µM): 80%

FC(F)(F)Oc1cccc(-c2cnc3ccc(-c4ccncc4)nn23)c1
activity vs control (enzyme activity; inhibitor; radiometric; 1 µM): 72%

O=C(Nc1cnn(-c2csc(C(=O)NC3COC3)c2)c1)Nc1ccccc1Cl
remaining activity (enzyme activity; inhibitor; 5 µM): 118%

CC(=O)C1=C(C)N(c2cccc(C(F)(F)F)c2)C(=O)N[C@@H]1c1ccc(C#N)nc1
remaining binding (cell-free assay; competition with immobilised ligand; 1 µM): 100%

CNC(=O)c1cc(Oc2ccc(NC(=O)Nc3ccc(Cl)c(C(F)(F)F)c3)cc2)ccn1
inhibition (enzyme activity; inhibitor; 0.3 µM): -3%

COc1cc(Cl)c(C(=O)N[C@@H](CN[C@H]2CC[C@@H](N)CC2)Cc2ccc(C#N)cc2)cc1-c1ccc(CN[C@H](C)c2ccc(C)cc2)o1
remaining activity (enzyme activity; inhibitor; 1 µM): 98%

Nc1nc(Nc2ccc(S(N)(=O)=O)cc2)nn1C(=O)c1c(F)cccc1F
remaining signal (cell-free assay; 0.5 µM): 83.9%

CCCOc1ccc([C@@H]2[C@@H](C(=O)O)[C@H](c3ccc4c(c3)OCO4)CN2CC(=O)Nc2c(CC)cccc2CC)cc1
remaining binding (cell-free assay; competition with immobilised ligand; 1 µM): 83%

CN(C)C1CCN(CC#Cc2nn(C3CCCC3)c3nc(NCc4ccccc4)ncc23)C1 (stereo not drawn)
inhibition (enzyme activity; inhibitor; FRET; 1 µM): 1%

COc1cc2nccc(Oc3ccc(NC(=O)c4c5n(n(-c6ccc(F)cc6)c4=O)CCCC5)cc3)c2cc1OC
inhibition (enzyme activity; inhibitor; 0.1 µM): 37%

Cc1sc(C(=O)NC2COC2)cc1-n1cc(NC(=O)Nc2c(F)cccc2Cl)cn1
remaining activity (enzyme activity; inhibitor; 10 µM): 78.9%

COc1ccc2c(O[C@@H]3C[C@H]4C(=O)N[C@]5(C(=O)O)CC5/C=C\CCCCC[C@H](NC(=O)OC5CCCC5)C(=O)N4C3)cc(-c3csc(NC(=O)C(C)C)n3)nc2c1C (stereo partly drawn)
remaining binding (cell-free assay; competition with immobilised ligand; 1 µM): 97%

CCCOc1ccc(OC)c(F)c1C(=O)c1ccc(C(=O)N[C@@H]2CNC[C@H]2NC(=O)c2ccc3[nH]ncc3c2)cc1
remaining activity (enzyme activity; inhibitor; 10 µM): 97%

O=C1CCc2cc(Nc3cc(OC4CCOCC4)c([N+](=O)[O-])cc3Cl)ccc2N1
remaining binding (cell-free assay; competition with immobilised ligand; 1 µM): 100%

CC(C)(O)[C@H]1CC[C@H](Nc2ccc3ncc(-c4cccc(C(F)(F)F)c4)n3n2)CC1
remaining activity (enzyme activity; inhibitor; 1 µM): 50.4%

CNC(=O)c1cc2c(Oc3ccc(NC(=O)C4(C(=O)Nc5ccc(F)cc5)CC4)cc3)ccnc2cc1OC
inhibition (enzyme activity; inhibitor; radiometric; 1 µM): 98%

Cc1cc(C)c(-n2ccn3nc(-c4cccnc4)cc23)cc1NC(=O)c1cc(C#N)cc(S(F)(F)(F)(F)F)c1
remaining binding (cell-free assay; competition with immobilised ligand; 0.1 µM): 99.5%

Cc1ccc(Nc2nccc(N(C)c3ccc4c(C)n(C)nc4c3)n2)cc1S(N)(=O)=O
inhibition (enzyme activity; inhibitor; 10 µM): 88%

O=C(N1CCS(=O)(=O)CC1)N1C[C@H](c2ccc(OC(F)(F)F)cc2)C[C@H](c2nc(C3CC3)no2)C1
remaining binding (cell-free assay; competition with immobilised ligand; 1 µM): 100%

O=C1NC(=O)c2cc(Nc3ccc(F)cc3)c(Nc3ccc(F)cc3)cc21
remaining signal (cell-free assay; 0.5 µM): 95.1%
